# GPR7 antagonist: human neuropeptides B/W receptor 1 antagonism | P48145 | GPR7-expressing cells, fluorescence antagonist assay | inhibition, % at 4.4 µM | 290,000 compounds, 1.1% hits | AID 1861; in the data active = inhibition above about 16%, passing the limit was not always enough;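 note: cells stimulated with the agonist NPW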
# CHO parental Ca: counter-screen for OX1R antagonists: effect in parental CHO cells; parental CHO-K1, ATP-induced calcium, Fluo-8 fluorescence; inhibition, % at 5.6 µM; 330,000 compounds, 0.63% hits;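 active = inhibition above that plate's mean sample inhibition plus 3 SD, cut at about 26% in these data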
#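 Test system: untransfected parental CHO cell line. Compound: one dose, 5.6 µM nominal. Detection: intracellular calcium via Fluo-8 no-wash fluorescent dye. Measure: % inhibition. Benchmarks: ATP-challenged DMSO wells low, unchallenged DMSO wells high.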
# GalR3 antagonist: blocks the human galanin receptor 3. AID 651719. inhibition, % at 3 µM. HEK293 GalR3-CNG cAMP membrane potential fluorescence; galR3 body fused to GalR1 C-terminus. O60755. 360,000 compounds, 0.44% hits;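 active = inhibition above the screen-wide average plus 3 SD, cut at about 13% in these data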;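 note: forskolin and galanin both at EC90 stimulate the cells; cAMP rise reported by CNG channel membrane potential dye signal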
# OX1R antag-1: antagonists of human orexin 1 receptor (OX1R); O43613; OX1R-expressing cells, FRET antagonist read-out; inhibition, % at 6.6 µM; 330,000 compounds, 1.8% hits; AID 485270; in the data active = inhibition mostly above about 38%, no sharp cut-off; inactive = mostly below about 40%
# Target sequence (O43613 whole entry, looked up): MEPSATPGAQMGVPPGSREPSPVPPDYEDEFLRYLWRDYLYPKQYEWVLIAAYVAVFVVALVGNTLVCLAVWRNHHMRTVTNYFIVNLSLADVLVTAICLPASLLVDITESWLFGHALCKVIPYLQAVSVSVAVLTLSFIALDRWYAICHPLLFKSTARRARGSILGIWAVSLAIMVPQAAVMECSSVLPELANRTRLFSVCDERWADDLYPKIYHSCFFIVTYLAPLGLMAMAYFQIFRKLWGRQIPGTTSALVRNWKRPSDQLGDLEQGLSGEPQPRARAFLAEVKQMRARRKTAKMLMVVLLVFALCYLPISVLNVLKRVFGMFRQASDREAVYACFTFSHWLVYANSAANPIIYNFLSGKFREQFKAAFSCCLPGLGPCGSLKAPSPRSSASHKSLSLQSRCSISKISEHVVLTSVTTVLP
# OX1R antag-2: human HCRTR1 antagonism; O43613; 330,000 compounds, 0.43% hits; inhibition, % at 5 µM; CHO/OX1R cells, Fluo-8 calcium fluorescence, orexin A;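 active = inhibition above its plate's threshold, mean inhibition of all tested compounds on the plate plus 3 SD, cut at about 37% in these data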
# Numbers stand for hits; – = inactive; · = no result given. An excerpt weighted towards active compounds, which were near 3.1% of everything screened.
SMILES,GPR7 antagonist,CHO parental Ca,GalR3 antagonist,OX1R antag-1,OX1R antag-2
CCOc1ccccc1NC(=O)Nc1cccc(S(N)(=O)=O)c1,–,–,–,–,–
COc1ccc(OCCCC(=O)Nc2cccc(C(C)=O)c2)cc1,–,–,–,–,–
COc1ccc(NC(=O)N2CCN(c3nc(-c4cccc(OC)c4)cs3)CC2)cc1,–,–,–,–,–
COc1ccc(N(CC(O)CN2CCOCC2)S(=O)(=O)c2ccc(C)cc2)cc1 (stereo not given),–,–,–,–,–
CN(CC(=O)Nc1ccncc1)S(=O)(=O)c1ccc(Br)cc1,–,–,–,–,–
CC(C)(C)C(=O)O/N=C(\N)Cc1ccc(-c2csnn2)cc1,–,–,–,–,–
Cc1nc2cc(-c3ccc(F)cc3)[nH]n2c(=O)c1C,–,42.3,–,–,–
N#CC1=C(N)N2C(=C(C#N)C13CCCCC3)SC1CCCCC12O (stereo not given),–,33,–,–,–
CCCN1CCN(S(=O)(=O)c2cn(C)nc2C)CC1,–,–,–,–,–
CC(C)OCCCNC(=O)CN1C(=O)/C(=C/c2ccccc2)Sc2ccccc21,–,–,–,69.4,–
COCCCNC(=S)N1CCN(C(=O)C(=O)Nc2ccc(C(=O)OC)cc2)CC1,–,–,–,–,–
Cc1cc2c(NCc3ccccc3)ncnc2s1,–,32,–,–,–
Cc1c(NS(=O)(=O)c2cccs2)cccc1-c1nc2cccnc2s1,–,–,–,–,–
Clc1cccc2c1Sc1ccccc1CC2N1CCNCC1 (stereo not given),58.2,–,–,–,–
O=C(O)c1ccc(-n2c(/C=C/c3ccccc3)nc3ccccc3c2=O)cc1,–,–,–,37,–
O=C(O)c1ccc(-n2c(/C=C/c3cccc([N+](=O)[O-])c3)nc3ccccc3c2=O)cc1,–,–,–,–,–
COc1cc(OC)cc(-c2nn[nH]n2)c1,–,–,–,–,–
Cc1cnc([N+](=O)[O-])n1CCOC(=O)NC(=O)c1ccccc1Cl,–,–,–,–,–
COC(=O)c1cc2c(c3c4cc(F)ccc4n(S(=O)(=O)c4ccc(C)cc4)c13)C(=O)N(Cc1ccc(N(C)C)cc1)C2,·,·,–,·,·
CS(=O)(=O)c1cccc(C(=O)Nc2ccccc2Cc2ccccc2)c1,–,–,–,–,–
CSc1nnc(-c2cc(Br)ccc2N=Cc2c(C)[nH]n(-c3ccccc3)c2=O)c(=O)[nH]1,–,–,–,48,–
OCC1(Cc2ccccc2)CCN(Cc2ccc(C(F)(F)F)cc2)CC1,–,–,–,–,–
O=C(COC(=O)CCCOc1ccccc1)NNC(=O)c1ccc([N+](=O)[O-])cc1,–,–,–,–,–
COc1ccccc1/C=N/OC(=O)c1ccc(C)cc1,–,–,–,–,–
Cc1ccc(S(=O)(=O)N(C)CC(=O)Nc2ccccc2)cc1,–,–,–,–,–
SMILES,GPR7 antagonist,CHO parental Ca,GalR3 antagonist,OX1R antag-1,OX1R antag-2
O=C1/C(=C/c2ccc(N3CCOCC3)o2)SC(=Nc2ccccc2)N1CCc1c[nH]c2ccccc12,–,92,·,–,75
Clc1ccc(-c2nc3ncccn3c2Cl)cc1,–,–,·,–,–
CC1(C(=O)NC2CCc3ccccc32)CCN1CCc1ccccc1 (stereo not given),·,·,–,·,·
O=C1/C(=C/c2ccccc2)Nc2ccccc21,–,36,–,–,50
CNC[C@H]1Oc2c(NS(=O)(=O)c3ccc(OC)cc3)cccc2C(=O)N([C@H](C)CO)C[C@H]1C,·,–,–,–,–
N#C/C(=N\Nc1ccc(F)cc1)C(=N)N1CCCCCC1,–,–,–,–,–
CSc1ccc(CN2CCC(CO)(Cc3ccc(Cl)cc3)CC2)cc1,30,–,–,–,–
O=C(COC(=O)C1CCN(S(=O)(=O)c2ccc(Cl)c(C(F)(F)F)c2)CC1)NCc1ccco1,·,41.6,–,–,–
Cc1cnc(C(=O)OCC(=O)NCc2ccc(Cl)cc2)cn1,·,–,–,–,–
COCCCn1c(O)c(/C=C2\N=C(C#N)C(=Nc3ccc(C)cc3)O2)sc1=S,–,39,–,–,–
C=CCn1nc(C(=O)N2CCOCC2)cc1-c1sc(NC(=O)c2ccccc2)nc1C,·,·,–,·,·
O=C(NC(CC1=CCCCC1)c1ccc2ccccc2c1)C(F)(F)F (stereo not given),·,·,–,·,·
O=C(NCc1ccccn1)C1CCCN(S(=O)(=O)c2cccc3nsnc23)C1 (stereo not given),–,–,–,121,–
COc1ccc2c(c1)C(=NN)c1cc(OC)ccc1-2,–,–,–,55,–
O=C(CCl)N(C1CCCC1)C1CCS(=O)(=O)C1 (stereo not given),–,–,–,–,–
CC(=O)OCC1O[C@@H](O[C@@H]2C[C@H]3C(C)(C)[C@H](OC(C)=O)CC[C@]3(C)[C@H]3CC[C@]45C[C@]4(CC[C@H]5[C@@H](C)C[C@@H](O)[C@H](O)C(C)(C)O)[C@@]32C)[C@H](O)[C@@H](O)[C@@H]1O (stereo not given in full),–,100.1,·,–,67.4
COCC(C)n1c(SCC(=O)N2CCc3ccccc3C2)nc2ccccc2c1=O (stereo not given),–,–,–,69.5,–
O=C(NC(=S)NCc1cccnc1)c1ccc([N+](=O)[O-])cc1,–,–,–,75,–
Cc1c(Cl)cccc1NC(=O)COC(=O)CN1C(=O)NC(C)(C)C1=O,–,–,–,–,–
COc1cc2sc3cc(NCc4ccc5c(c4)OCO5)ccc3c(=O)c2cc1OC,·,–,–,50,–
O=C(CSc1nc(-c2ccccc2)c(-c2ccccc2)[nH]1)Nc1ccc2c(c1)OCO2,–,–,–,50,–
Cc1ccc(S(=O)(=O)N2CCOCC2)c2nsnc12,–,–,–,41,–
Cc1n[nH]c(=O)c2c(NC(=O)CSc3nncs3)oc(C)c12,·,–,–,48,–
CC(CC(=O)Nc1ncc([N+](=O)[O-])s1)c1ccccc1 (stereo not given),–,–,–,35,–
COc1ccc2oc(=O)c(C(=O)NCC3CCCO3)cc2c1 (stereo not given),–,–,–,61,–
SMILES,GPR7 antagonist,CHO parental Ca,GalR3 antagonist,OX1R antag-1,OX1R antag-2
COC(=O)/C(=C(O)\C=C\c1ccccc1[N+](=O)[O-])c1nc2ccccc2[nH]1,–,–,–,55.6,–
O=C(Nc1ccc([N+](=O)[O-])cc1Cl)c1cc(Cl)ccc1O,·,–,–,68,–
CCCCCCCCCCn1ccc(=N)cc1,22.8,34.0,97.0,–,48.0
CCc1nc(SCC(=O)Nc2nnc(CC(C)C)s2)n[nH]1,–,–,–,–,–
O=C1CN(C(=O)CSc2ccc(-c3ccc(F)cc3)nn2)c2ccccc2N1,–,–,–,–,–
CC(C)CN(C(=O)CSc1nc2ccccc2o1)c1c(N)n(Cc2ccccc2)c(=O)[nH]c1=O,·,–,–,31,–
CCOc1c(O)ccc(/C=C2\SC(=S)NC2=O)c1[N+](=O)[O-],–,–,–,50,–
O=C(COc1ccc(Cl)cc1)Nc1ncc([N+](=O)[O-])s1,–,·,–,·,·
CCOC(=O)C1=CCN(S(=O)(=O)c2ccc(F)cc2)C1c1ccccc1 (stereo not given),·,·,–,·,·
Clc1ccc(-c2cn3c(n2)-c2ccccc2C3)cc1Cl,–,–,–,51,–
COc1ccc(N(CC(=O)NCCSc2ccccn2)S(=O)(=O)c2ccccc2)c(OC)c1,–,–,–,46,–
N#CC1=C(N)SC(N)=C(C#N)C1Cc1ccccc1,–,–,–,39,–
COc1ccc(CCNC(=O)CN(C)S(=O)(=O)c2ccc(OC)cc2)cc1,–,–,–,–,–

# Bioassay records from PubChem.
